One test deals with Histone deacetylase 1 (Homo sapiens, UniProt Q13547). The test can be described thus: Inhibition of recombinant full length HDAC1 (unknown origin) using Ac-peptide-AMC as substrate at 100 nM after 1 hr by fluorescence assay relative to control. The method, boiled down: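 Full-length recombinant HDAC1 or HDAC6 was incubated with compound, trypsin and Ac-peptide-AMC substrate for 1 h at room temperature. Fluorescence was read at ex 355/em 460 nm. Inhibition was calculated against the DMSO vehicle control.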
Histone deacetylase 1, sequence (Q13547 whole entry): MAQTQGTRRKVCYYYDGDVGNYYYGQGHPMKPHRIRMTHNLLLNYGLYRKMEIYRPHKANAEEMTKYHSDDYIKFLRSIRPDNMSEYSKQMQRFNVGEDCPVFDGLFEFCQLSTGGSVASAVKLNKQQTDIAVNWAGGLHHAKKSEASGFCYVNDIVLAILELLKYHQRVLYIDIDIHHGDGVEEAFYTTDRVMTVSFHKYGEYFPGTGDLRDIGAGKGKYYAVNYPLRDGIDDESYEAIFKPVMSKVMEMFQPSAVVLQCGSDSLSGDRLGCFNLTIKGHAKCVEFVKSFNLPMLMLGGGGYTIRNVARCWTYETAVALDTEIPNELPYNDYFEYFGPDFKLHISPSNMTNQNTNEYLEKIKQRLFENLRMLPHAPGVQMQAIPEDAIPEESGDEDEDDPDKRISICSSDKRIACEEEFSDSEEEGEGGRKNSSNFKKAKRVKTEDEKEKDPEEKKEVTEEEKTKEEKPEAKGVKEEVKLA

The target of the next test is Histone deacetylase 5 (Homo sapiens, UniProt Q9UQL6). The test can be described thus: Inhibition of recombinant full length N-terminal GST-tagged human HDAC5 expressed in baculovirus infected Sf9 cells using Ac-peptide-AMC as substrate after 1 hr by fluorescence assay.
Histone deacetylase 5, sequence (Q9UQL6 whole entry): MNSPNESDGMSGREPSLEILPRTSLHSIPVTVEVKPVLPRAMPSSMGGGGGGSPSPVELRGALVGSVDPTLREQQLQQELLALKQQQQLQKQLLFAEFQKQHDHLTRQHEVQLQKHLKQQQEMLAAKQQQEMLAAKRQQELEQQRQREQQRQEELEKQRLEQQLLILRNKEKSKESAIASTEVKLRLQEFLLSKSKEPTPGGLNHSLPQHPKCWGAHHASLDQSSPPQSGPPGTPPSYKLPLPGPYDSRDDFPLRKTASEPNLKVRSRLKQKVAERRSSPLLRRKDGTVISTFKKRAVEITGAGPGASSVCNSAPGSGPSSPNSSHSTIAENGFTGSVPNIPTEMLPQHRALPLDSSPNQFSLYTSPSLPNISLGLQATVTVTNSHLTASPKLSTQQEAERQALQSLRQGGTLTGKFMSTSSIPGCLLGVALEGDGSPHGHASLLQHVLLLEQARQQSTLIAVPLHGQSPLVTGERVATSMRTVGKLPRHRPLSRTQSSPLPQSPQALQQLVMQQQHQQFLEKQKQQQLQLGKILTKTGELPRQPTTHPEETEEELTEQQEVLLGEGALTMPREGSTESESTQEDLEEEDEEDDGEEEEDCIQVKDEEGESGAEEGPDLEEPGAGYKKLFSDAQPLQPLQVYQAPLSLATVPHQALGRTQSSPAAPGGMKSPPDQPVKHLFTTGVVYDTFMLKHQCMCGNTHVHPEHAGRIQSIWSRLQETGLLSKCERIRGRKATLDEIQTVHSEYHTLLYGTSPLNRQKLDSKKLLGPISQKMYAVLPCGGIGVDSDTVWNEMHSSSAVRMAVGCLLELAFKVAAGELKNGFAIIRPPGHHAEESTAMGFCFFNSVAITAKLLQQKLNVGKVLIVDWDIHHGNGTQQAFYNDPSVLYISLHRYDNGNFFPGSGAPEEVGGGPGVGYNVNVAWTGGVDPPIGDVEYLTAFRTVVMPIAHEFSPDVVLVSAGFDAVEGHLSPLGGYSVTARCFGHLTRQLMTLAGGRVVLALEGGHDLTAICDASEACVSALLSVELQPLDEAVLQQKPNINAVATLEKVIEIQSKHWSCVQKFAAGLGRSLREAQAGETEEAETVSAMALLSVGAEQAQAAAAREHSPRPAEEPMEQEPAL
The subject of the next test is Daudi. The test can be described thus: Antitumour activity against human Daudi cells xenografted in NOD/SCID mouse assessed as DNA damage at 10 mg/kg, iv treated on day 1,3 and 5 per week. The class given is functional, organism-based. A digest of the protocol: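 Daudi s.c. xenografts in female NOD/SCID mice (5–6 weeks) were randomized six per group at 100–200 mm3. Dosing was 10 mg/kg i.v. or 20 mg/kg p.o. in 8% HP-β-CD on days 1, 3 and 5 weekly. Tumors were collected at study end for immunohistochemistry, with comparison to the control group.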

The source made the active and inactive calls. The calls are words filed in the database; no cut-off is given here.

For the molecule `Cc1ccc(CN2CCC(c3noc(CN(C)c4ncc(C(=O)NO)cn4)n3)CC2)cc1`, on Histone deacetylase 1, the inhibition was 96%. Besides, the IC50 on Histone deacetylase 5 stood at 540 nM. Moreover, the outcome with Daudi was Active.

The record behind these values is ChEMBL document CHEMBL4364248, “Discovery of 1,2,4-oxadiazole-Containing hydroxamic acid derivatives as histone deacetylase inhibitors potential application in cancer therapy” (Eur J Med Chem, 2019).
